# Source: PMC5114172 (Journal of applied toxicology : JAT, 2016)
# Tested on: monocyte-depleted PBMCs
# Experiment: IL-1β secretion assay
# Format: cell-based, human
# Settings: MD-PBMCs
# Outline: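 NK cells, MD-PBMCs, PBMCs or granulocytes (1.5 million/mL) or PBMC+granulocytes (0.75 million/mL each), per donor, exposed 24 h, 48 h or 6 days to 0.05–5 μM test compound diluted from DMSO stock, with DMSO controls. Supernatants kept at −70 °C. IL-1β by sandwich ELISA: HRP detection antibody, acid-stopped substrate, A450 against standards. Detection limit 3 pg/mL; triplicates; ANOVA then t test versus control, p<0.05.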
compound,measurement,setting,value
"CCC[CH2][Sn][CH2]CCC [DBT, Dibutyltin]",average of the maximum fold increase in IL-β secretion,"24 h, across donors",2.0 fold
same,Interleukin 1 beta secreted,"donor F142, 24 h, 0.05 μM DBT",11284 ± 763 pg/mL
same,fold increase in IL-1β secretion,"donor F142, 24 h, 0.05 μM DBT",1.5 fold
same,fold increase in IL-1β secretion,"donor F142, 24 h, 50 nM DBT",1.5 fold
same,Interleukin 1 beta secreted,"donor F142, 24 h, 0.1 μM DBT",12495 ± 3130 pg/mL
same,fold increase in IL-1β secretion,"donor F142, 24 h, 100 nM DBT",1.6 fold
same,Interleukin 1 beta secreted,"donor F142, 24 h, 0.25 μM DBT",4456 ± 561 pg/mL
same,Interleukin 1 beta secreted,"donor F142, 24 h, 0.5 μM DBT",2637 ± 1438 pg/mL
same,Interleukin 1 beta secreted,"donor F142, 24 h, 1 μM DBT",77 ± 24 pg/mL
same,Interleukin 1 beta secreted,"donor F142, 48 h, 0.05 μM DBT",14932 ± 420 pg/mL
same,Interleukin 1 beta secreted,"donor F142, 48 h, 0.1 μM DBT",15275 ± 650 pg/mL
same,Interleukin 1 beta secreted,"donor F142, 48 h, 0.25 μM DBT",6455 ± 123 pg/mL
same,Interleukin 1 beta secreted,"donor F142, 48 h, 0.5 μM DBT",2604 ± 133 pg/mL
same,Interleukin 1 beta secreted,"donor F142, 48 h, 1 μM DBT",851 ± 54 pg/mL
same,Interleukin 1 beta secreted,"donor F142, 48 h, 2.5 μM DBT",6 ± 27 pg/mL
same,Interleukin 1 beta secreted,"donor F142, 6 day, 0.05 μM DBT",2303 ± 313 pg/mL
same,Interleukin 1 beta secreted,"donor F142, 6 day, 0.1 μM DBT",1606 ± 808 pg/mL
same,Interleukin 1 beta secreted,"donor F142, 6 day, 0.25 μM DBT",560 ± 127 pg/mL
same,Interleukin 1 beta secreted,"donor F142, 6 day, 0.5 μM DBT",270 ± 197 pg/mL
same,Interleukin 1 beta secreted,"donor F142, 6 day, 1 μM DBT",90 ± 100 pg/mL
same,Interleukin 1 beta secreted,"donor F145, 24 h, 0.05 μM DBT",3333 ± 164 pg/mL
same,fold increase in IL-1β secretion,"donor F145, 24 h, 50 nM DBT",1.5 fold
same,Interleukin 1 beta secreted,"donor F145, 24 h, 0.1 μM DBT",2390 ± 497 pg/mL
same,fold increase in IL-1β secretion,"donor F145, 24 h, 100 nM DBT",no increase
same,Interleukin 1 beta secreted,"donor F145, 24 h, 0.25 μM DBT",700 ± 8 pg/mL
same,Interleukin 1 beta secreted,"donor F145, 24 h, 0.5 μM DBT",47 ± 59 pg/mL
same,Interleukin 1 beta secreted,"donor F145, 48 h, 0.05 μM DBT",780 ± 323 pg/mL
same,Interleukin 1 beta secreted,"donor F145, 48 h, 0.1 μM DBT",2232 ± 1035 pg/mL
same,Interleukin 1 beta secreted,"donor F145, 48 h, 0.25 μM DBT",337 ± 347 pg/mL
same,Interleukin 1 beta secreted,"donor F145, 6 day, 0.05 μM DBT",983 ± 248 pg/mL
same,Interleukin 1 beta secreted,"donor F145, 6 day, 0.1 μM DBT",987 ± 577 pg/mL
same,Interleukin 1 beta secreted,"donor F145, 6 day, 0.25 μM DBT",535 ± 16 pg/mL
same,Interleukin 1 beta secreted,"donor F145, 6 day, 0.5 μM DBT",147 ± 55 pg/mL
same,Interleukin 1 beta secreted,"donor F152, 24 h, 0.05 μM DBT",721 ± 36 pg/mL
same,Interleukin 1 beta secreted,"donor F152, 24 h, 0.1 μM DBT",516 ± 26 pg/mL
same,Interleukin 1 beta secreted,"donor F152, 24 h, 0.25 μM DBT",406 ± 29 pg/mL
same,Interleukin 1 beta secreted,"donor F152, 24 h, 0.5 μM DBT",340 ± 57 pg/mL
same,Interleukin 1 beta secreted,"donor F152, 24 h, 1 μM DBT",224 ± 9 pg/mL
same,Interleukin 1 beta secreted,"donor F152, 24 h, 2.5 μM DBT",83 ± 22 pg/mL
same,Interleukin 1 beta secreted,"donor F152, 24 h, 5 μM DBT",19 ± 12 pg/mL
same,Interleukin 1 beta secreted,"donor F152, 48 h, 0.05 μM DBT",563 ± 54 pg/mL
same,Interleukin 1 beta secreted,"donor F152, 48 h, 0.1 μM DBT",495 ± 72 pg/mL
same,Interleukin 1 beta secreted,"donor F152, 48 h, 0.25 μM DBT",607 ± 71 pg/mL
same,Interleukin 1 beta secreted,"donor F152, 48 h, 0.5 μM DBT",703 ± 34 pg/mL
same,Interleukin 1 beta secreted,"donor F152, 48 h, 1 μM DBT",296 ± 56 pg/mL
same,Interleukin 1 beta secreted,"donor F152, 48 h, 2.5 μM DBT",35 ± 38 pg/mL
same,Interleukin 1 beta secreted,"donor F152, 48 h, 5 μM DBT",86 ± 37 pg/mL
same,Interleukin 1 beta secreted,"donor F152, 6 day, 0.05 μM DBT",81 ± 21 pg/mL
same,Interleukin 1 beta secreted,"donor F152, 6 day, 0.1 μM DBT",71 ± 6 pg/mL
same,Interleukin 1 beta secreted,"donor F152, 6 day, 0.25 μM DBT",118 ± 11 pg/mL
same,Interleukin 1 beta secreted,"donor F152, 6 day, 0.5 μM DBT",161 ± 62 pg/mL
same,Interleukin 1 beta secreted,"donor F152, 6 day, 1 μM DBT",41 ± 7 pg/mL
same,Interleukin 1 beta secreted,"donor F152, 6 day, 2.5 μM DBT",20 ± 18 pg/mL
same,Interleukin 1 beta secreted,"donor F152, 6 day, 5 μM DBT",14 ± 1 pg/mL
same,Interleukin 1 beta secreted,"donor F163, 24 h, 0.05 μM DBT",613 ± 57 pg/mL
same,Interleukin 1 beta secreted,"donor F163, 24 h, 0.1 μM DBT",370 ± 13 pg/mL
same,Interleukin 1 beta secreted,"donor F163, 24 h, 0.25 μM DBT",309 ± 15 pg/mL
same,Interleukin 1 beta secreted,"donor F163, 24 h, 0.5 μM DBT",310 ± 16 pg/mL
same,Interleukin 1 beta secreted,"donor F163, 24 h, 1 μM DBT",130 ± 5 pg/mL
same,Interleukin 1 beta secreted,"donor F163, 24 h, 2.5 μM DBT",70 ± 25 pg/mL
same,Interleukin 1 beta secreted,"donor F163, 24 h, 5 μM DBT",86 ± 44 pg/mL
same,Interleukin 1 beta secreted,"donor F163, 48 h, 0.05 μM DBT",607 ± 86 pg/mL
same,Interleukin 1 beta secreted,"donor F163, 48 h, 0.1 μM DBT",342 ± 34 pg/mL
same,Interleukin 1 beta secreted,"donor F163, 48 h, 0.25 μM DBT",547 ± 68 pg/mL
same,Interleukin 1 beta secreted,"donor F163, 48 h, 0.5 μM DBT",677 ± 378 pg/mL
same,Interleukin 1 beta secreted,"donor F163, 48 h, 1 μM DBT",701 ± 111 pg/mL
same,Interleukin 1 beta secreted,"donor F163, 6 day, 0.05 μM DBT",715 ± 87 pg/mL
same,Interleukin 1 beta secreted,"donor F163, 6 day, 0.1 μM DBT",497 ± 75 pg/mL
same,Interleukin 1 beta secreted,"donor F163, 6 day, 0.25 μM DBT",305 ± 36 pg/mL
same,Interleukin 1 beta secreted,"donor F163, 6 day, 0.5 μM DBT",664 ± 70 pg/mL
same,Interleukin 1 beta secreted,"donor F163, 6 day, 1 μM DBT",175 ± 3 pg/mL
same,Interleukin 1 beta secreted,"donor F166, 24 h, 0.05 μM DBT",6772 ± 386 pg/mL
same,fold increase in IL-1β secretion,"donor F166, 24 h, 0.05 μM DBT",3.0 fold
same,Interleukin 1 beta secreted,"donor F166, 24 h, 0.1 μM DBT",5569 ± 527 pg/mL
same,Interleukin 1 beta secreted,"donor F166, 24 h, 0.25 μM DBT",2788 ± 126 pg/mL
same,Interleukin 1 beta secreted,"donor F166, 24 h, 0.5 μM DBT",158 ± 43 pg/mL
same,Interleukin 1 beta secreted,"donor F166, 48 h, 0.05 μM DBT",14662 ± 1044 pg/mL
same,Interleukin 1 beta secreted,"donor F166, 48 h, 0.1 μM DBT",12941 ± 423 pg/mL
same,Interleukin 1 beta secreted,"donor F166, 48 h, 0.25 μM DBT",5307 ± 349 pg/mL
same,Interleukin 1 beta secreted,"donor F166, 48 h, 0.5 μM DBT",924 ± 101 pg/mL
same,Interleukin 1 beta secreted,"donor F166, 48 h, 1 μM DBT",1075 ± 230 pg/mL
same,Interleukin 1 beta secreted,"donor F166, 48 h, 2.5 μM DBT",1981 ± 3260 pg/mL
same,Interleukin 1 beta secreted,"donor F166, 6 day, 0.05 μM DBT",6655 ± 930 pg/mL
same,Interleukin 1 beta secreted,"donor F166, 6 day, 0.1 μM DBT",4959 ± 11 pg/mL
